Key:
[1] = tested on: CAPAN-1; test: Growth inhibition of human Capan1 cells after 96 hrs by SRB assay; assay type: functional, cell-based; conditions: CAPAN-1, 96 h
How it was run: (§1)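 Cell lines kept at 37 °C, 5% CO2 in medium with 10% FBS and 2 mM L-glutamine. Compound dissolved in water, filter-sterilised, 10 mM stock diluted into media. Growth read by 96 h sulforhodamine B assay, absorbance at 540 nm. IC50 taken from mean absorbance per concentration as % of untreated wells, >3 individual determinations with standard deviations.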

[2] = tested on: BXPC-3; test: Growth inhibition of human BxPC3 cells after 96 hrs by SRB assay; assay type: functional, cell-based; conditions: BXPC-3, 96 h; how it was run: as §1
[3] = tested on: MIA PaCa-2; test: Antitumor activity against human MIAPaCa2 cells xenografted in CD-1 nude mouse assessed as change in tumor volume at 15 mg/kg, iv administered twice weekly for 4 weeks measured on day 29 relative to control; assay type: functional
How it was run: (§2)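 Female CD-1 nude mice (2-3 months, 20−25 g) given 5 x 10^6 MIA PaCa-2 cells subcutaneously in right flank with Matrigel; dosing began once tumors were established (approx. 13 days, mean 0.05 cm3). Eight mice/group, IV in saline twice weekly for 28 days (8 doses) against a saline group. Tumors measured by calliper (length × width × height × π/6), with body weight. Student's t test.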

[4] = tested on: MIA PaCa-2; test: Antitumor activity against human MIAPaCa2 cells xenografted in CD-1 nude mouse assessed as change in tumor volume at 15 mg/kg, iv administered twice weekly for 4 weeks measured on day 62 relative to control; assay type: functional; how it was run: as §2
[5] = organism: Homo sapiens; test: Binding affinity to 5'-FAM/3'-TAMRA labeled human telomeric F21T G-quadruplex DNA assessed as change in melting temperature at 1 uM by FRET assay
How it was run: (§3)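 FRET melting with FAM/TAMRA dual-labelled oligonucleotides at 400 nM, annealed at 95 °C for 10 min in 60 mM potassium cacodylate pH 7.4 and slowly cooled. Ligand final 1 μM; solution contains 50 mM K+. Fluorescence read every 0.5 °C over 30–100 °C with 30 s hold, excitation 450–495 nm and emission 515–545 nm. ΔTm from curve fitting, triplicate measurements.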

[6] = Binding affinity to 5'-FAM/3'-TAMRA labeled HSP90A promoter G-quadruplex DNA (unknown origin) assessed as change in melting temperature at 1 uM by FRET assay
How it was run: (§4)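 FRET melting of FAM/TAMRA dual-labelled promoter G4 oligonucleotides, 400 nM, annealed at 95 °C for 10 min in 60 mM potassium cacodylate (pH 7.4) then cooled to RT. Ligand at 1 μM in solution with 50 mM K+. Fluorescence (ex 450–495, em 515–545 nm) read every 0.5 °C over 30–100 °C with a 30 sec hold per step. ΔTm from curve fitting; triplicate measurements.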

[7] = Binding affinity to 5'-FAM/3'-TAMRA labeled HSP90B promoter G-quadruplex DNA (unknown origin) assessed as change in melting temperature at 1 uM by FRET assay; how it was run: as §3
[8] = Binding affinity to 5'-FAM/3'-TAMRA labeled KRAS21 promoter G-quadruplex DNA (unknown origin) assessed as change in melting temperature at 1 uM by FRET assay; how it was run: as §4
[9] = Binding affinity to 5'-FAM/3'-TAMRA labeled KRAS32 promoter G-quadruplex DNA (unknown origin) assessed as change in melting temperature at 1 uM by FRET assay; how it was run: as §4
[10] = Binding affinity to 5'-FAM/3'-TAMRA labeled BCL2 promoter G-quadruplex DNA (unknown origin) assessed as change in melting temperature at 1 uM by FRET assay; how it was run: as §3
[11] = Binding affinity to 5'-FAM/3'-TAMRA labeled T-loop duplex DNA (unknown origin) assessed as change in melting temperature at 1 uM by FRET assay; how it was run: as §3
[12] = tested on: A549; test: Growth inhibition of human A549 cells after 96 hrs by SRB assay; assay type: functional, cell-based; conditions: A549, 96 h; how it was run: as §1
[13] = tested on: MIA PaCa-2; test: Growth inhibition of human MIAPaCa2 cells after 96 hrs by SRB assay; assay type: functional, cell-based; conditions: MIA PaCa-2, 96 h; how it was run: as §1
[14] = Binding affinity to 5'-FAM/3'-TAMRA labeled human telomeric F21T G-quadruplex DNA by fluorescence anisotropy titration method
[15] = Selectivity index, ratio of IC50 for human WI38 cells to IC50 for human MIAPaCa2 cells; assay type: functional
How it was run: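 SRB growth-inhibition assay over 96 h with compounds dissolved in water; cells grown in 10 % FBS at 37 °C, 5% CO2. Absorbance at 540 nm as a percentage of untreated wells gives the IC50. Values are averages of >3 determinations, with the ratio taken as WI-38 IC50 over MIA PaCa-2 IC50.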

[16] = Toxicity in iv dosed CD-1 nude mouse assessed as death measured up to 72 hrs; assay type: organism-based; conditions: in vivo
How it was run: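 CD1 nude mice, two per group, given single IV doses in saline (10, 20, 30, 35, 40, 45, 50 and 60 mg/kg), with repeat dosing weekly. Watched for adverse effects for up to 72 h. Tolerated dose taken as highest cohort in which all mice survived without observed ill-effects.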

Structure (SMILES)	IC50 [1]	IC50 [2]	Activity [3]	Activity [4]	ΔTm [5]	ΔTm [6]	ΔTm [7]	ΔTm [8]	ΔTm [9]	ΔTm [10]	ΔTm [11]	IC50 [12]	IC50 [13]	Kd [14]	Ratio IC50 [15]	MTD at 72 h [16]
Nc1ccn([C@@H]2O[C@H](CO)[C@@H](O)C2(F)F)c(=O)n1 [GEMCITABINE]	19 nM	6 nM	-66.7%	-61.7%												
CN1CCN(CCCNc2cc3c4c(c(NCCCN5CCN(C)CC5)cc5c4c2C(=O)N(CCCN2CCOCC2)C5=O)C(=O)N(CCCN2CCOCC2)C3=O)CC1			-66.7%	-56.7%	26.6 °C	33.1 °C	28.6 °C	22.5 °C	19.8 °C	26.4 °C	4.9 °C	19 nM	11 nM	20 nM	21	25 mg/kg

Source: ChEMBL document CHEMBL4020827, “Targeting Multiple Effector Pathways in Pancreatic Ductal Adenocarcinoma with a G-Quadruplex-Binding Small Molecule” (J Med Chem, 2018)
